Our source for the Control, Reduction and Ki values is ChEMBL document CHEMBL1131093, “ATP-Citrate lyase as a target for hypolipidemic intervention. 2. Synthesis and evaluation of (3R,5S)-omega-substituted-3-carboxy-3, 5-dihydroxyalkanoic acids and their gamma-lactone prodrugs as inhibitors of the enzyme in vitro and in vivo” (J Med Chem, 1998).

In test [1] the test system is HepG2. In words: Inhibition of fatty acid synthesis in HepG2 cells was measured at 300 uM concentration. It counts as functional, Homo sapiens. On the set-up: scale not given: the % may be the effect or the level left. A digest of the protocol:
(§1)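 Compounds were applied to HepG2 cells as their γ-lactone prodrugs. De novo cholesterol synthesis, fatty acid synthesis and cellular ATP levels were each expressed as % of control. Significance was marked at p < 0.001.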

Test [2] concerns HepG2. Description: Inhibition of cholesterol synthesis in HepG2 cells was measured at 100 uM concentration. On the set-up: scale not given: the % may be the effect or the level left.
Test [3] relates to HepG2. In words: Inhibition of fatty acid synthesis in HepG2 cells was measured at 100 uM concentration. The arrangement: scale not given: the % may be the effect or the level left.
Test [4] concerns HepG2. Description: Inhibition of cholesterol synthesis in HepG2 cells was measured at 300 uM concentration. It counts as functional, Homo sapiens. On the set-up: scale not given: the % may be the effect or the level left. A digest of the protocol: as §1
Test [5] concerns HepG2. Description: Inhibition of ATP levels in HepG2 cells was measured at 1000 uM concentration. On the set-up: scale not given: the % may be the effect or the level left. It counts as functional, Homo sapiens. In short, it runs like this: as §1
For test [6], the system named is HepG2. Description: Inhibition of fatty acid synthesis in HepG2 cells was measured at 1000 uM concentration. It counts as functional, Homo sapiens. The arrangement: scale not given: the % may be the effect or the level left. A digest of the protocol: as §1
The test system of test [7] is HepG2. Description: Inhibition of ATP levels in HepG2 cells was measured at 300 uM concentration. Type of test: functional, Homo sapiens. The arrangement: scale not given: the % may be the effect or the level left. In short, it runs like this: as §1
In test [8] the test system is HepG2. Description: Inhibition of cholesterol synthesis in HepG2 cells was measured at 1000 uM concentration. Type of test: functional, Homo sapiens. On the set-up: scale not given: the % may be the effect or the level left. A digest of the protocol:
as §1

Test [9] concerns HepG2. Description: Inhibition of ATP levels in HepG2 cells was measured at 1 uM concentration. Type of test: functional, Homo sapiens. The arrangement: scale not given: the % may be the effect or the level left. In short, it runs like this: as §1
Test [10] deals with HepG2. Description: Inhibition of fatty acid synthesis in HepG2 cells was measured at 10 uM concentration. Type of test: functional, Homo sapiens. The arrangement: scale not given: the % may be the effect or the level left. A digest of the protocol:
as §1

Test [11] deals with HepG2. Description: Inhibition of cholesterol synthesis in HepG2 cells was measured at 3 uM concentration. Type of test: functional, Homo sapiens. The arrangement: scale not given: the % may be the effect or the level left. In short, it runs like this: as §1
Test [12] relates to HepG2. In words: Inhibition of fatty acid synthesis in HepG2 cells was measured at 3 uM concentration. It counts as functional, Homo sapiens. On the set-up: scale not given: the % may be the effect or the level left. A digest of the protocol: as §1
Test [13] deals with HepG2. In words: Inhibition of ATP levels in HepG2 cells was measured at 3 uM concentration. It counts as functional, Homo sapiens. On the set-up: scale not given: the % may be the effect or the level left. In short, it runs like this: as §1
The subject of test [14] is HepG2. Description: Inhibition of ATP levels in HepG2 cells was measured at 10 uM concentration. It counts as functional, Homo sapiens. On the set-up: scale not given: the % may be the effect or the level left. A digest of the protocol: as §1
Test [15] has as its system HepG2. Description: Inhibition of cholesterol synthesis in HepG2 cells was measured at 10 uM concentration. Type of test: functional, Homo sapiens. On the set-up: scale not given: the % may be the effect or the level left. A digest of the protocol: as §1
Test [16] relates to HepG2. Description: Inhibition of ATP levels in HepG2 cells was measured at 28.2 uM concentration. Type of test: functional, Homo sapiens. The arrangement: scale not given: the % may be the effect or the level left.
For test [17], the system named is Rattus norvegicus. Description: % Reduction of plasma triglyceride in the rat was measured at dose 37.5 mg/kg/d. Type of test: functional. A digest of the protocol:
(§2)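 Male Sprague-Dawley rats were kept on a reverse 12 h light/12 h dark cycle with free access to RM1 powdered diet and water. Compound was given orally by gavage as two doses 24 h apart. Blood was drawn mid dark cycle, 4 h after the second dose, into EDTA. Plasma was separated at 1500g for 15 min. Triglyceride was measured enzymatically (GPO-PAP) and reported as % reduction from control.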

Test [18] deals with Rattus norvegicus. In words: % Reduction of plasma triglyceride in the rat was measured at dose 75 mg/kg/d. Type of test: functional. A digest of the protocol: as §2
Test [19] addresses T1, ATP-citrate synthase (Homo sapiens, UniProt P53396).
T1 sequence (P53396 whole entry): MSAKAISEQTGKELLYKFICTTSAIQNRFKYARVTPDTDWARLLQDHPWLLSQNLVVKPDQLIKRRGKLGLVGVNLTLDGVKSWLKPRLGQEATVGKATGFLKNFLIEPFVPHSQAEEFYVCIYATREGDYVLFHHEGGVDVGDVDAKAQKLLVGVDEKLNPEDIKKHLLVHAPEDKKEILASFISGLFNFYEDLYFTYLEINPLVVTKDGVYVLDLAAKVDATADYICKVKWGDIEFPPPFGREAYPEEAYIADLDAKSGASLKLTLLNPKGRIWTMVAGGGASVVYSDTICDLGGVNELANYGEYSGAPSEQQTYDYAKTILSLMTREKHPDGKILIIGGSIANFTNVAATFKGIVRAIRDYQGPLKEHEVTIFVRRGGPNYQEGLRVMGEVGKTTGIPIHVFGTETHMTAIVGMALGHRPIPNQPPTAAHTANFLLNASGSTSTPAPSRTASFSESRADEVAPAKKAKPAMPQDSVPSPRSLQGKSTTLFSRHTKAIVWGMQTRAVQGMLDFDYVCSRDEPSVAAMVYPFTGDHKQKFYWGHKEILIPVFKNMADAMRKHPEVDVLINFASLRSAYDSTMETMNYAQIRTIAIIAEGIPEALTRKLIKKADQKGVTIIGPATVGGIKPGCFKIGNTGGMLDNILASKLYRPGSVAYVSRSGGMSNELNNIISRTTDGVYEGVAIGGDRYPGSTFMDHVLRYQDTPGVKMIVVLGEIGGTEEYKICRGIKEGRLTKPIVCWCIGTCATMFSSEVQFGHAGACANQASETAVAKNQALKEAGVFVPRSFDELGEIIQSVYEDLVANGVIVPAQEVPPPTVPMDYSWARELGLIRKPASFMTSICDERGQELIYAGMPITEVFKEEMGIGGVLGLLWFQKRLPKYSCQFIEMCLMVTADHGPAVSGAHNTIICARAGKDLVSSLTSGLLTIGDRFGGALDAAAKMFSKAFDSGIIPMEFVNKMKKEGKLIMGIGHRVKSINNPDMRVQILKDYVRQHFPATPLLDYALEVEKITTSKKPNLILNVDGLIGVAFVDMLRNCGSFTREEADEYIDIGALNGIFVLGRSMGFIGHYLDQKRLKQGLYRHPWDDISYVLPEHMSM
In words: Inhibitory activity was tested against human recombinant ATP-Citrate Lyase (ACL) enzyme. In short, it runs like this: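 Recombinant human ACL enzyme. Compounds purified as γ-lactones were hydrolysed back to the open hydroxy diacid with excess aqueous NaOH before being added to the assay buffer mix. Potency is reported as the reversible Ki for enzyme inhibition.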

Test [20] concerns HepG2. In words: Inhibition of ATP levels in HepG2 cells was measured at 100 uM concentration. It counts as functional, Homo sapiens. On the set-up: scale not given: the % may be the effect or the level left. A digest of the protocol:
as §1

In test [21] the test system is HepG2. In words: Inhibition of cholesterol synthesis in HepG2 cells was measured at 100 uM concentration. It counts as functional, Homo sapiens. The arrangement: scale not given: the % may be the effect or the level left. In short, it runs like this:
as §1

Test [22] concerns the target T2, ATP-citrate synthase (Rattus norvegicus, UniProt P16638).
T2 sequence (P16638 whole entry): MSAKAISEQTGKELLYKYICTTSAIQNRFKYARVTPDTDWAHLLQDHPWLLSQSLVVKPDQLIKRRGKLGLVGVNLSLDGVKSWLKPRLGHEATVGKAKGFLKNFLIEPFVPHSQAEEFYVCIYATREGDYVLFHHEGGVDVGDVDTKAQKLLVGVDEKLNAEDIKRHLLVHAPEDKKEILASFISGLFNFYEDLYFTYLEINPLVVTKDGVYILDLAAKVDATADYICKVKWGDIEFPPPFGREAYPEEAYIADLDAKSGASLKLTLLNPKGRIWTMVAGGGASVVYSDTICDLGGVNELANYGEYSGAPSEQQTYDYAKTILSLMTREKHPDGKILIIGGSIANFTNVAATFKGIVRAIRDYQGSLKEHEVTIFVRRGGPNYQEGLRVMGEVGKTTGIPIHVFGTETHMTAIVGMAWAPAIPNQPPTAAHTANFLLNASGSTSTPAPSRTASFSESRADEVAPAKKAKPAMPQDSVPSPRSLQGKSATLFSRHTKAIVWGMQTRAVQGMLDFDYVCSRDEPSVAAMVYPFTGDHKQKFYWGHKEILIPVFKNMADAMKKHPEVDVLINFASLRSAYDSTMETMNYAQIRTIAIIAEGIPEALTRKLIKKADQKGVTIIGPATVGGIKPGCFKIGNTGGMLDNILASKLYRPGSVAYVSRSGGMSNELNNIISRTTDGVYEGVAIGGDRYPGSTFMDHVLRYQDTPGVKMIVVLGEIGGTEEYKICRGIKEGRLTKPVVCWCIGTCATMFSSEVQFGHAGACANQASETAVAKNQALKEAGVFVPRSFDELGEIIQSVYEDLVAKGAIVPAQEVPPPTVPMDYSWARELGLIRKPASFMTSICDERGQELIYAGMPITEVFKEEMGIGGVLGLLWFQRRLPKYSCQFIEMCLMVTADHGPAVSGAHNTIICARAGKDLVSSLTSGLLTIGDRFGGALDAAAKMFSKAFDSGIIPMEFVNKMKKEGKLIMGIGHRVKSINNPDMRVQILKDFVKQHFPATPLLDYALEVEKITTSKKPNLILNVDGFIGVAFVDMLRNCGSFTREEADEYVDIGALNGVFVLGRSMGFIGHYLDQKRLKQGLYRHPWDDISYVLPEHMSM
In words: Inhibitory activity was tested against rat ATP-Citrate Lyase (ACL) enzyme.

“And” between values parts separate entries of the source, which are not always exact repeats. Identical values can stand only once.

On to `O=C(O)C[C@@](O)(C(=O)O)[C@H](O)C(=O)O`, for which the Control in the test with HepG2 [1] amounted to 79%; in the test on HepG2 [2], 110%; in the test with HepG2 [3], 87%; in the test on HepG2 [4], 40%; with HepG2 [5], 104%; in the test with HepG2 [6] it was 57%. The results for the Control with HepG2 [7] and with HepG2 [8] were 103% and 15%, respectively.

As for `O=C(O)[C@H](O)[C@@]1(O)C[C@@H](CCCCCCc2ccc(Cl)cc2Cl)OC1=O`, the Control in the test on HepG2 [9] is given as 103%; with HepG2 [10] it was 76%; with HepG2 [11], 69%; in the test with HepG2 [12] it was 74%; in the test with HepG2 [13], 100%; with HepG2 [14], 106%. Also, the Control with HepG2 [15] was found to be 86%.

As for `Cc1cn(-c2cc(Cl)ccc2CCCCCC[C@@H]2C[C@](O)(CC(=O)O)C(=O)O2)cc1C`, the Control was 96% with HepG2 [16]; 75% and 89% in the test with HepG2 [10]; 104% in the test with HepG2 [11]; 102% in the test on HepG2 [12]; 98% in the test with HepG2 [13]; 96% and 101% in the test on HepG2 [14]. The molecule further displayed a Control in the test on HepG2 [15] of 82%. The Reduction with Rattus norvegicus [17] is 10%; in the test on Rattus norvegicus [18], 20%.

On to `O=C(O)C[C@@](O)(C[C@H](O)CCCCCCc1ccc(Cl)cc1Cl)C(=O)O` (stereo in doubt; 45), for which the Ki on ATP-citrate synthase [19] and at ATP-citrate synthase [22] was 1 µM in each case. Besides, the results for the Control in the test with HepG2 [20] and in the test with HepG2 [21] were 104% and 84%, respectively.
